The source made the active and inactive calls. The calls are words filed in the database; no cut-off is given here.
Assays:
Serine protease hepsin [1] = molecular target: T1, Serine protease hepsin (Homo sapiens, UniProt P05981, D161E/R162K); test: Inhibition of recombinant C-terminal His10-tagged human Hepsin (R45 to […] residues) D161E/ R162K double mutant expressed in mouse NS0 cells using Boc-QRR-AMC as substrate after 15 mins by automated fluorescence assay
Outline: (§1)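 On-line assay integrated with the flow-synthesis platform: a 20 µL aliquot of each product solution captured automatically, HPLC-purified, then diluted and assayed.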

[2] = molecular target: T2, Urokinase-type plasminogen activator (Homo sapiens, UniProt P00749); test: Inhibition of recombinant C-terminal His10-tagged human uPA (M1 to L431 residues) expressed in mouse NS0 cells using Z-GGR-AMC as substrate after 15 mins by automated fluorescence assay; outline: as §1
Homo sapiens [3] = species: Homo sapiens; test: Selectivity ratio of IC50 for recombinant C-terminal His10-tagged human uPA (M1 to L431 residues) to IC50 for recombinant C-terminal His10-tagged human Hepsin (R45 to […] residues) D161E/ R162K double mutant by automated fluorescence assay
[4] = Chromatographic hydrophobicity index, log D of the compound at pH 7 by HPLC/UV analysis; type: physicochemical; settings: buffer
Serine protease hepsin [5] = molecular target: T3, Serine protease hepsin (Homo sapiens, UniProt P05981); test: Inhibition of hepsin-mediated conversion of Pro-HGF into active form in human Hs578T cells assessed as decrease in MET phosphorylation at 100 nM preincubated for 30 mins followed by recombinant human pro-HGF addition measured after 30 mins by immunoblot method; type: cell-based
T3 sequence (P05981 1-162 limits assumed): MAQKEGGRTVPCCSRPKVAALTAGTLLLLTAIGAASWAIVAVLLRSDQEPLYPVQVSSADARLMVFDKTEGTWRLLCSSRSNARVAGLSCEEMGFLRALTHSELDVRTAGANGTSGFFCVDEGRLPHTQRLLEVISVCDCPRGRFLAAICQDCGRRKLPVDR
T3 sequence (P05981 163-417 limits assumed): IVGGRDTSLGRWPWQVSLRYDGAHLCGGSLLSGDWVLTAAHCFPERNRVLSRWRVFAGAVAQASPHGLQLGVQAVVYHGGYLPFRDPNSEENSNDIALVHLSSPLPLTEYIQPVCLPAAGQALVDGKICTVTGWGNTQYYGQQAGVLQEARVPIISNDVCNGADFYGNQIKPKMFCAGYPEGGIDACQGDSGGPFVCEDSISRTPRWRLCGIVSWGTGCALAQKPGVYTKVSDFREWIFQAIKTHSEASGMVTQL
Outline: (§2)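 Hs578T or HCC1937 breast cells incubated with DMSO or inhibitor, then 50 ng/mL recombinant human Pro-HGF added; MET pathway activation (phospho-MET) assessed by immunoblotting.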

Serine protease hepsin [6] = molecular target: T3, Serine protease hepsin; test: Inhibition of hepsin-mediated conversion of Pro-HGF into active form in human HCC1937 cells assessed as decrease in MET phosphorylation at 100 nM preincubated for 30 mins followed by recombinant human pro-HGF addition measured after 30 mins by immunoblot method; type: cell-based; outline: as §2
Serine protease hepsin [7] = molecular target: T1, Serine protease hepsin; test: Inhibition of recombinant C-terminal His10-tagged human Hepsin (R45 to […] residues) D161E/ R162K double mutant expressed in mouse NS0 cells using Boc-QRR-AMC as substrate after 15 mins by manual fluorescence assay
[8] = molecular target: T2, Urokinase-type plasminogen activator; test: Inhibition of recombinant C-terminal His10-tagged human uPA (M1 to L431 residues) expressed in mouse NS0 cells using Z-GGR-AMC as substrate after 15 mins by manual fluorescence assay
Homo sapiens [9] = species: Homo sapiens; test: Selectivity ratio of IC50 for recombinant C-terminal His10-tagged human uPA (M1 to L431 residues) to IC50 for recombinant C-terminal His10-tagged human Hepsin (R45 to […] residues) D161E/ R162K double mutant by manual fluorescence assay
Serine protease hepsin [10] = molecular target: T3, Serine protease hepsin; test: Inhibition of doxycycline induced Hepsin in human MCF10A cells using Boc-QRR-AMC as substrate preincubated for 24 hrs followed by doxycycline induction for 24 hrs and subsequent addition of substrate by fluorescence assay; type: cell-based
Serine protease hepsin [11] = molecular target: T3, Serine protease hepsin; test: Inhibition of doxycycline induced Hepsin in human MCF10A cells assessed as prevention in loss of HAI-1 level at 10 uM preincubated for 30 mins followed by doxycycline addition measured after 6 hrs by Immunoblot assay; type: cell-based
Outline: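 MCF10A-Indu20-hepsin cells (Dox-inducible hepsin) pretreated 30 min with compound or DMSO, then hepsin induced with 100 ng/mL doxycycline for 6 h; HAI-1 protein scored by immunoblot.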

Serine protease hepsin [12] = molecular target: T3, Serine protease hepsin; test: Inhibition of hepsin-mediated conversion of Pro-HGF into active form in human Hs578T cells assessed as decrease in MET phosphorylation at 1 to 10 uM preincubated for 30 mins followed by recombinant human pro-HGF addition measured after 30 mins by immunoblot method; type: cell-based; outline: as §2
[13] = molecular target: T2, Urokinase-type plasminogen activator; test: Inhibition of uPA (unknown origin)
Outline: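 uPA inhibition was run as an on-line biochemical assay integrated into the automated flow-synthesis platform. A 20 µL aliquot of each product solution was automatically captured, HPLC-purified, diluted and assayed. Some samples were instead screened manually, either from platform-synthesized material or from off-line synthesis. The read-out is IC50.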

Serine protease hepsin [14] = molecular target: T3, Serine protease hepsin; test: Inhibition of doxycycline induced hepsin-mediated loss of desmosomal junctions in human MCF10A cells at 1 to 10 uM preincubated for 30 mins followed by doxycycline addition measured after 6 hrs by desmoglein 2 staining-based confocal immunofluorescence microscopic analysis; type: cell-based
Outline: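 MCF10A-Indu20-hepsin cells on coverslips pretreated 30 min with 1 or 10 µM compound or DMSO, then 100 ng/mL Dox for 6 h. Desmoglein 2 immunofluorescence: continuous pericellular staining scored positive, discontinuous or absent scored negative. Cells counted in 10 fields per treatment across three biological replicates; reported as percentages.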

Serine protease hepsin [15] = molecular target: T3, Serine protease hepsin; test: Inhibition of recombinant Hepsin (unknown origin)

SMILES | IC50 (Serine protease hepsin [1]) | IC50 [2] | Ratio IC50 (Homo sapiens [3]) | chromatographic logD [4] | other results
Cc1ccc(C(=O)N[C@@H](C(=O)Nc2ccc(C(=N)N)cc2)C2CCCCC2)cc1 | 5 µM | 24.5 µM | 5 | 1.7 | 
CCCCC(NS(=O)(=O)c1ccc(C)cc1)C(=O)Nc1ccc(C(=N)N)cc1 (configuration not stated) | 0.5 to 0.9 µM | 3 to 5 µM | 3 to 10 | 1.2 | 
N=C(N)c1ccc(C[C@@H](NC(=O)CNS(=O)(=O)c2ccc3ccccc3c2)C(=O)N2CCCCC2)cc1 | 4.46 µM |  |  |  | 
C[C@@H](Oc1cc(-c2cnn(C3CCNCC3)c2)cnc1N)c1c(Cl)ccc(F)c1Cl |  |  |  |  | inhibition (Serine protease hepsin [5]): Active; inhibition (Serine protease hepsin [6]): Active
Cc1ccc(S(=O)(=O)N[C@H](C(=O)Nc2ccc(C(=N)N)cc2)C2CCCCC2)cc1 |  |  |  | 1.3 | IC50 (Serine protease hepsin [7]): 0.22 µM
Cc1ccc(S(=O)(=O)NC(CC2CCCC2)C(=O)Nc2ccc(C(=N)N)cc2)cc1 (configuration not stated) | 0.7 µM | 16 µM | 23 | 1.5 | 
Cc1ccc(S(=O)(=O)NC(C(=O)Nc2ccc(C(=N)N)cc2)C2CCOCC2)cc1 (configuration not stated) | 1.4 µM | > 19 µM | > 13 | 0.4 | 
Cc1ccc(S(=O)(=O)NC(CC(C)C)C(=O)Nc2ccc(C(=N)N)cc2)cc1 (configuration not stated) | 0.6 to 0.9 µM | 11 to 20 µM | 12 to 33 | 1.2 | 
N=C(N)c1ccc(NC(=O)[C@H](NS(=O)(=O)c2ccccc2)C2CCCCC2)cc1 | 1.1 µM | 22 µM | 20 | 1.2 | 
Cc1ccc(S(=O)(=O)NC(C(=O)Nc2ccc(C(=N)N)cc2)C(C)C)cc1 (configuration not stated) | 1.8 µM | 7.2 µM | 4 | 0.8 | 
N=C(N)c1ccc(NC(=O)[C@H](NS(=O)(=O)c2ccc(C(F)(F)F)cc2)C2CCCCC2)cc1 | 0.68 µM | 4.7 µM | 7 | 1.7 | IC50 (Serine protease hepsin [7]): 0.85 µM; IC50 [8]: > 1950 µM; Ratio IC50 (Homo sapiens [9]): > 2300; IC50 (Serine protease hepsin [10]): 3.15 µM; inhibition (Serine protease hepsin [11]): inactive; inhibition (Serine protease hepsin [12]): Active
N=C(N)c1ccc(NC(=O)[C@H](NS(=O)(=O)c2ccc(Cl)cc2)C2CCCCC2)cc1 | 0.1 µM | 18 µM | 180 | 1.5 | 
Cc1ccc(S(=O)(=O)NCC(Cc2ccccc2)C(=O)Nc2ccc(C(=N)N)cc2)cc1 (configuration not stated) | 3 µM | 1 µM | 0.3 | 1.6 | 
CCCCC(NS(=O)(=O)c1ccc(C)cc1)C(=O)Nc1ccc(Br)cc1 (configuration not stated) | 58 µM | 58 µM | 1 |  | 
Cc1ccc(S(=O)(=O)N(C)C(CC(C)C)C(=O)Nc2ccc(C(=N)N)cc2)cc1 (configuration not stated) | > 19 µM | 24 µM | < 1 | 1.8 | 
N=C(N)c1ccc2cc(OC(=O)c3ccc(N=C(N)N)cc3)ccc2c1 [NAFAMOSTAT] | 0.005 µM |  |  |  | 
N=C(N)NCCC[C@@H](NC(=O)c1ccc2ccccc2c1O)C(=O)N1CCC[C@@H]1C(N)=O | > 10 µM |  |  |  | 

SMILES | IC50 (Serine protease hepsin [1]) | IC50 [2] | Ratio IC50 (Homo sapiens [3]) | chromatographic logD [4] | other results
Cc1ccc(S(=O)(=O)NC(C(=O)Nc2ccc(C(=N)N)cc2)c2ccccc2)cc1 (configuration not stated) |  |  |  | 0.9 | IC50 (Serine protease hepsin [7]): 0.25 µM; IC50 [8]: 60 µM
CCCCC(NS(=O)(=O)c1ccc(C)cc1)C(=O)Nc1ccc(C(=N)N)cc1F (configuration not stated) | 0.9 µM | 8 µM | 9 | 1.4 | 
N=C(N)c1ccc(/C=C2\CCCC/C(=C\c3ccc(C(=N)N)cc3)C2=O)cc1 | 0.272 µM | 0.484 µM |  |  | 
Cc1ccc(S(=O)(=O)NC(CC(=O)Nc2ccc(C(=N)N)cc2)C2CCCCC2)cc1 (configuration not stated) | 11 µM | 68 µM | 6 | 1.4 | 
Cc1ccc(NC(=O)N[C@@H](C(=O)Nc2ccc(C(=N)N)cc2)C2CCCCC2)cc1 | 2 µM | 43 µM | 22 | 1.5 | 
COC(=O)N1CCN(C(=O)[C@H](Cc2cccc(C(=N)N)c2)NS(=O)(=O)c2ccc3ccccc3c2)CC1 | 6.19 µM |  |  |  | 
COc1ccc(S(=O)(=O)N[C@@H](C(=O)Nc2ccc(C(=N)N)cc2)C2CCCCC2)cc1 | 0.3 µM | 12 µM | 40 | 1.3 | 
CCCCC(NS(=O)(=O)c1ccc(C)cc1)C(=O)Nc1cccc(C(=N)N)c1 (configuration not stated) | 73 µM | 19 µM | 0.26 | 1.1 | 
CC1CNc2c(cccc2S(=O)(=O)N[C@@H](CCCN=C(N)N)C(=O)N2CC[C@H](C)CC2C(=O)O)C1 (some centres not stated) | > 10 µM |  |  |  | 
Cc1ccc(S(=O)(=O)NC(CCc2ccccc2)C(=O)Nc2ccc(C(=N)N)cc2)cc1 (configuration not stated) | 1.13 µM | > 10 µM |  |  | IC50 (Serine protease hepsin [7]): 0.87 µM; IC50 [8]: 26 µM; Ratio IC50 (Homo sapiens [9]): 30
CN(C)C(=O)N1CCN(C(=O)[C@@H](Cc2cccc(C(=N)N)c2)NS(=O)(=O)c2ccc3ccccc3c2)CC1 | 6.55 µM |  |  |  | IC50 [13]: > 10 µM
CCOC(=O)N1CCN(C(=O)[C@@H](Cc2cccc(C(=N)N)c2)NS(=O)(=O)c2c(C(C)C)cc(C(C)C)cc2C(C)C)CC1 | 3.35 µM | 0.285 µM |  |  | IC50 (Serine protease hepsin [10]): 6.49 µM; inhibition (Serine protease hepsin [11]): inactive; inhibition (Serine protease hepsin [12]): Active; inhibition (Serine protease hepsin [14]): inactive; IC50 (Serine protease hepsin [15]): 3 µM
COC(=O)C(Cc1cccc(C(=N)N)c1)NC(=O)CNS(=O)(=O)c1ccc(C)cc1 (configuration not stated) | 3.14 µM | > 10 µM |  |  | 
Cc1ccc(S(=O)(=O)N2CCCC2C(=O)Nc2ccc(C(=N)N)cc2)cc1 (configuration not stated) | 1.5 to 3 µM | 5.3 to 28 µM | 3 to 9 | 0.5 | 
CCOC(=O)c1ccc(OC(=O)CCCCCNC(=N)N)cc1 [GABEXATE] | 0.383 µM |  |  |  | 
N=C(N)c1cccc(C[C@H](NS(=O)(=O)c2ccc3ccccc3c2)C(=O)N2CCCC(C(=O)NCc3cccs3)C2)c1 (some centres not stated) | 0.676 µM | 2.43 µM |  |  | IC50 (Serine protease hepsin [7]): 0.33 µM; IC50 [8]: 6 µM; Ratio IC50 (Homo sapiens [9]): 18
Cc1ccc(S(=O)(=O)NC(C(=O)Nc2ccc(C(=N)N)cc2)C2CCCC2)cc1 (configuration not stated) | 0.86 µM | 64 µM | 74 | 0.4 | 

— ChEMBL document CHEMBL4118144, “Design, Synthesis, and Testing of Potent, Selective Hepsin Inhibitors via Application of an Automated Closed-Loop Optimization Platform” (J Med Chem, 2018)
